RAD54 branch = RAD54 (human) branch migration inhibition; Q92698; RAD54 Holliday junction branch migration, FAM/BHQ fluorescence; inhibition, % at 10.4 µM; hit rate 0.14% among 360,000;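 active = mean normalized replicate activity at least 40 and at least half of replicates scoring 40 or more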;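 note: 0% = median of neutral control wells and 100% = median of positive control wells; inhibitors cause a drop in the FAM fluorescence signal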
SR-BI uptake up = activators of SR-BI mediated HDL lipid uptake | CHO ldlA[mSR-BI] cells, DiI-HDL uptake fluorescence, 3 h; 100 = double the neutral-control signal | activation, % at 12.5 µM | hit rate 0.096% among 320,000 | AID 504775;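 active = mean replicate activation of at least 60% and every replicate at or above 60%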;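 note: 0% = median plate neutral-control signal and 100% = twice that signal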
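Test system: SR-BI-overexpressing, LDLR-lacking CHO cells; Medium: Ham's F12 with 0.5% BSA, HEPES 25 mM, pH 7.4; Schedule: 3 h, 37 °C; Technique: bottom-read fluorescence, 550/595 nm.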
SR-BI HDL uptake = inhibitors of mouse SR-BI mediated HDL lipid uptake. ldlA[mSR-BI] CHO cells, DiI-HDL uptake fluorescence, 3 h. inhibition, % at 12.5 µM. hit rate 0.96% among 320,000;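 active = mean replicate inhibition of at least 70% and a set share of replicates each scoring 70 or more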;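 note: 0% = median of neutral control wells and 100% = median of positive control wells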
dFosB act-1 = mouse delta FosB homodimer activation | purified delta FosB, TAMRA-CDK5 oligo fluorescence polarization; percent of positive-control signal above neutral wells | activation, % at 25 µM | hit rate 0.99% among 340,000 | AID 493131;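 active = mean activation above about 17%, with every replicate also reaching it, limit read from the data, passing the limit was not always enough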
Target sequence (P13346 whole entry, looked up): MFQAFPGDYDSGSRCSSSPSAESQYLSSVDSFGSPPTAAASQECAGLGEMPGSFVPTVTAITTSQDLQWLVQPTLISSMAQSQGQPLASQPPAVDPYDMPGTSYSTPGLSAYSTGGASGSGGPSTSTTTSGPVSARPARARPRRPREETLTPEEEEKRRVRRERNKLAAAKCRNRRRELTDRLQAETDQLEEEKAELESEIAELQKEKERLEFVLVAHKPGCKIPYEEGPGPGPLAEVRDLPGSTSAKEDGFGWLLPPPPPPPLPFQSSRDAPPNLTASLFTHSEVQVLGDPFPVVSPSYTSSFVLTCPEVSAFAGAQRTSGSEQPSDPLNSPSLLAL
PvdQ inh = P. aeruginosa PvdQ acylase inhibition; purified PvdQ acylase, fluorescence plate reader; inhibition, % at 10 µM; hit rate 0.063% among 340,000; in the data active = inhibition above about 30%, passing the limit was not always enough;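 note: 0% = vehicle neutral wells and 100% = reference inhibitor wells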
S100A4 MyoIIA = blocks human S100A4 binding to myosin IIA peptide | P26447 | S100A4/TAMRA-MyoIIA peptide fluorescence polarization | inhibition, % at 10.7 µM | hit rate 0.14% among 360,000;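 active = mean inhibition of at least 70% across replicates, with every replicate also reaching that level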
Target sequence (P26447 whole entry, looked up): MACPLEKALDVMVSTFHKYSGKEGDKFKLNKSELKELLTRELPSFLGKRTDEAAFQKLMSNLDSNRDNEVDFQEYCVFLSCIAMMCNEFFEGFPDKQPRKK
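Material: S100A4 monomer protein / Buffer or medium: 50 mM HEPES pH 7.2, 10 mM CaCl2, 100 mM KCl / Times: 5 min incubation before reading / Benchmarks: neutral control DMSO, positive control TFP / Reagent: labelled myosin peptide probe, 5 nM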
dFosB act-2 = delta FosB (mouse) homodimer activation; shares compounds with dFosB act-1; purified delta FosB, TAMRA-CDK5 oligo fluorescence polarization; normalised: neutral wells 0, positive control 100; activation, % at 24.9 µM; 2,400 tested, under 10 active; AID 588690;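 active = highest replicate activation at or above 34% and every replicate reaching that threshold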;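 note: higher polarization means more probe DNA bound by delta FosB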
Active calls of the source: *; . = not tested or not shown. Most compounds without a hit are left out; they make up all but 1.6% or so of the library.

SMILES	RAD54 branch	SR-BI uptake up	SR-BI HDL uptake	dFosB act-1	PvdQ inh	S100A4 MyoIIA	dFosB act-2
Cc1ccc(S(=O)(=O)N[C@H]2C=C[C@H](CC(=O)NCCN3CCCCC3)O[C@@H]2CO)cc1	4.3	.	.	.	.	-9.4	.
Cc1ccccc1-n1nnnc1SCC(=O)c1c(N)n(C)c(=O)n(C)c1=O	9.9	11.1	-11.1	23.1*	-7.5	-1.5	-0.6
Cc1c(-c2nc(N)nc(Nc3ccccc3F)n2)oc2ccccc12	6.5	-42.2	42.2	-10.4	1.2	.	.
CO[C@@H]1CN(C)C(=O)c2ccc(NC(=O)Nc3ccc(Cl)cc3)cc2OC[C@@H](C)N(C(=O)Nc2c(C)noc2C)C[C@H]1C	-5.9	.	.	.	.	-4.0	.
O=C(Nc1ccc(NC(=O)c2ccco2)cc1)c1ccc2c(c1)OCO2	-9.0	-47.3	47.3	-5.7	-4.3	.	.
Cc1ccc(Oc2nnc(-c3ccc(C)cc3)c3ccccc23)cc1	3.5	-28.6	28.6	-4.0	7.9	-0.8	.
Cc1c(C(=O)Nc2ccc(S(N)(=O)=O)cc2)oc2ccc(Cl)cc12	.	-3.2	3.2	26.7*	-2.5	-3.9	2.0
O=C(Nc1ccccc1C(=O)O)c1cccc(NC(=O)c2ccccc2Cl)c1	-7.9	-34.0	34.0	-12.1	-13.3	0.5	.
O=C(NC1CCSC1=O)c1cccc(Cl)c1 (stereo unspecified)	1.6	3.4	-3.4	1.9	-0.4	1.4	.
C[C@H](O)C#Cc1cnc2c(c1)C(=O)N([C@H](C)CO)C[C@H](C)[C@@H](CN(C)CC1CCOCC1)O2	10.1	.	.	.	.	-5.6	.
CC(=O)N1[C@H](CO)[C@H](c2ccccc2)[C@@H]1CN(C(=O)c1ccccc1)C(C)C	-0.8	.	.	.	.	0.4	.
COc1ccc(C(=O)NC(=S)Nc2ccc(CN3CCOCC3)cc2)cc1OC	0.1	.	.	.	.	-0.1	.
O=C(COc1ccc2c(-c3ccccc3)cc(=O)oc2c1)Nc1ccc(CN2CCOCC2)cc1	5.5	-21.8	21.8	27.1*	3.3	-1.1	1.7
CC(C)C[C@H]1COCc2cn(nn2)CC[C@H](Cc2ccccc2)C(=O)N1	.	.	.	.	.	-3.7	.
O=C(Nc1ccc2c(c1)COC2=O)c1ccc(Cl)c(Cl)c1	4.3	-72.2	72.2*	37.5*	-8.8	0.1	5.9
Cc1cc(C(=O)CSc2nnc(N)s2)c(C)n1CCc1ccc(F)cc1	-14.5	-62.4	62.4	-2.3	-10.4	.	.
COc1ccc2oc(=O)c(-c3cn4ccc(C)cc4n3)cc2c1	.	-61.1	61.1	26.2*	-5.0	3.6	4.5
CCOc1ccc(-c2nnn(CC(=O)NCc3ccc(F)cc3)n2)cc1OCC	-0.3	-12.0	12.0	41.2*	-1.8	-0.3	-4.6
COc1ccc(C(=O)NNC(=O)C(Cc2ccc(O)cc2)NC(=O)c2ccccc2NC(=O)c2ccc(OC)cc2)cc1 (stereo unspecified)	0.8	-13.3	13.3	59.7*	-2.4	.	2.7
COc1cc2c3nnc(-c4ccc(F)cc4)c-3cn(Cc3ccc(F)cc3)c2cc1OC	-17.7	18.4	-18.4	36.6*	-1.4	-3.8	-9.3
Nc1nonc1-n1nnc(C(=O)N/N=C/c2c(Cl)cccc2Cl)c1CSC1=NCCS1	-5.3	-25.5	25.5	26.6*	-9.6	-4.5	1.9
O=C(CSc1nnc(SCc2ccccc2)s1)N/N=C/c1c[nH]c2ccccc12	.	-22.3	22.3	-13.8	-13.2	9.8	.
O=C(N/N=C/c1cccnc1)c1ccc(NC(=O)c2ccc(Cl)cc2)cc1	1.1	-15.7	15.7	42.5*	-13.6	-1.4	-10.2
COc1ccc2[nH]c3nc(SCc4nnc(-c5ccccc5)o4)nnc3c2c1	.	-13.0	13.0	18.9*	-16.5	.	1.6
Cc1ccc2nc(NC(=O)CNS(=O)(=O)c3ccc(Br)s3)sc2c1	4.1	-5.6	5.6	19.4*	-2.4	.	-4.7
SMILES	RAD54 branch	SR-BI uptake up	SR-BI HDL uptake	dFosB act-1	PvdQ inh	S100A4 MyoIIA	dFosB act-2
COc1ccc2nc(NC(=O)Cn3cnc4ccccc4c3=O)sc2c1	1.2	.	.	30.8*	-14.9	-0.5	2.4
Cc1c(NC(=O)c2cc(-n3cnnc3)ccc2Cl)cccc1-c1nc2ccccc2s1	-12.9	-23.0	23.0	31.5*	-14.0	.	-0.5
O=C(NCCC1=CCCCC1)c1cc(S(=O)(=O)N2CCOCC2)c(Cl)cc1Cl	-11.6	-15.9	15.9	18.6*	-15.7	3.3	-2.7
COc1ccccc1-c1cn(CC[C@H]2CC[C@@H](NC(=O)c3ccccc3F)[C@@H](CO)O2)nn1	-10.4	.	.	.	.	7.6	.
C[C@@H]1CN([C@@H](C)CO)C(=O)c2cc(C3=CCCCC3)cnc2O[C@@H]1CN(C)C(=O)c1ccccn1	0.0	.	.	.	.	-3.4	.
O=C(Nc1ccc2oc(-c3cccnc3)nc2c1)c1ccc2c(c1)OCCO2	.	-8.2	8.2	32.9*	-3.2	.	2.0
CCC(=O)Nc1ccc2c(c1)C(=O)N(C)[C@@H]1CC[C@@H](CC(=O)NCCc3ccccc3)O[C@@H]1CO2	1.2	.	.	.	.	37.4	.
COc1ccc(CNC(=O)c2cc(C3CC3)nc3c2cnn3C(C)C)cc1	6.2	-30.6	30.6	-11.9	2.3	-13.3	.
Cc1cc(C)cc(NC(=O)CSc2nc(N)c(NC(=O)c3cccs3)c(=O)[nH]2)c1	-6.3	21.2	-21.2	31.1*	-10.0	0.1	6.4
Cc1n[nH]c(C)c1CCc1nc2c3ccccc3nc(SCC(=O)Nc3ccccc3F)n2n1	-0.4	-9.6	9.6	56.8*	-1.7	.	5.6
COCCn1c(SCC(=O)Nc2ccccc2OC)nc2c([nH]c3ccccc32)c1=O	-1.0	-14.1	14.1	5.2	-7.4	0.4	.
Cc1nn(C)cc1NC(=O)c1cc2nc(-c3ccco3)cc(C(F)(F)F)n2n1	-7.1	-39.8	39.8	-7.5	-4.9	-7.1	.
COc1ccc(C(=O)Nc2ccc(-c3nnn(CC(=O)NCc4ccco4)n3)cc2)cc1	8.5	.	.	46.4*	-6.3	-2.0	3.2
C[C@@H]1CCCCO[C@@H](CN(C)Cc2ccc(C(=O)O)cc2)[C@@H](C)CN([C@H](C)CO)C(=O)c2cc(NS(=O)(=O)c3ccccc3)ccc2O1	-1.0	.	.	.	.	.	.
O=C(CN1CCOCC1)NCC[C@H]1CC[C@H](NC(=O)Nc2ccc(Cl)cc2)[C@@H](CO)O1	8.4	.	.	.	.	-1.2	.
COc1cccc(CN2C[C@@H](C)[C@H](OC)CN(C)C(=O)c3ccc(NS(=O)(=O)c4cn(C)cn4)cc3OC[C@H]2C)c1	-6.2	.	.	.	.	.	.
COc1cccc(C(=O)Nc2nnc(-c3ccc(Cl)cc3)o2)c1	-1.9	.	.	22.8*	-12.3	-0.4	-1.5
COc1ccccc1-c1cn(CC[C@@H]2CC[C@H](NC(=O)C3CCCC3)[C@@H](CO)O2)nn1	.	.	.	.	.	2.9	.
O=C(Cc1ccccc1)Nc1ccc2oc(-c3cccnc3)nc2c1	13.5	-5.2	5.2	22.1*	-2.6	.	0.9
O=C(Nc1ccccc1C(=O)NC(Cc1ccccc1)C(=O)NC1CCCCC1)c1ccccc1 (stereo unspecified)	.	-10.9	10.9	20.5*	-7.4	.	4.7
